Measurements reported in ChEMBL document CHEMBL4251710, “Antibacterial Muraymycins from Mutant Strains of Streptomyces sp. NRRL 30471” (J Nat Prod, 2018).
Values after ≈ are worked out from the molar mass of the structure shown.

Key:
[1] = target: T1, Phospho-N-acetylmuramoyl-pentapeptide-transferase (Staphylococcus aureus, UniProt P0C1R8); assay: Inhibition of Staphylococcus aureus MraY expressed in Escherichia coli membrane using Park's nucleotide as substrate pretreated for 30 mins followed by substrate addition measured up to 2 mins by fluorescence assay; format: cell membranes
T1 sequence (P0C1R8 whole entry): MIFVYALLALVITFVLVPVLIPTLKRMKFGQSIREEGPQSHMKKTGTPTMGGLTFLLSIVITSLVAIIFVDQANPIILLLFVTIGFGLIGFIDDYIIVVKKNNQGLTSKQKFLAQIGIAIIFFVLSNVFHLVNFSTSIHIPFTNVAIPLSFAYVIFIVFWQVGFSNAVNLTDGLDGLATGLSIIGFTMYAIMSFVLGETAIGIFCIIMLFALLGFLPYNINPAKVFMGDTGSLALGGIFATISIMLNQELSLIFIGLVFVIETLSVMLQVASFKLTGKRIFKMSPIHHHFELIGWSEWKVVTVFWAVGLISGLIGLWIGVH

Staphylococcus aureus [2] = assay: Antimicrobial activity against Staphylococcus aureus subsp. aureus str. Newman after 16 hrs by resazurin dye based assay; format: functional
In short: (§1)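 Overnight cultures (16 h, 37 °C) were diluted 1000-fold, grown to OD600 0.4, then diluted 1000-fold again. Cells were exposed to serially diluted compound from a top final concentration of 256 or 32 μg/mL, against a 1% DMSO or water control. Plates were incubated 16 h at 37 °C, read at OD600 normalised to control, then given resazurin for 3 h. The MIC was the lowest concentration inhibiting growth.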

Escherichia coli [3] = assay: Antimicrobial activity against Escherichia coli BL21(DE3) after 16 hrs by resazurin dye based assay; format: functional; in short: as §1
Escherichia coli [4] = assay: Antimicrobial activity against tolC deficient Escherichia coli JW5503 after 16 hrs by resazurin dye based assay; format: functional; conditions: JW5503, 16 h; in short: as §1
[5] = target: T2, Phospho-N-acetylmuramoyl-pentapeptide-transferase (Aquifex aeolicus (strain VF5), UniProt O66465); assay: Inhibition of Aquifex aeolicus MraY expressed in Escherichia coli C41(DE3) using Park's nucleotide as substrate pretreated for 30 mins followed by substrate addition measured up to 2 mins by fluorescence assay
T2 sequence (O66465 whole entry): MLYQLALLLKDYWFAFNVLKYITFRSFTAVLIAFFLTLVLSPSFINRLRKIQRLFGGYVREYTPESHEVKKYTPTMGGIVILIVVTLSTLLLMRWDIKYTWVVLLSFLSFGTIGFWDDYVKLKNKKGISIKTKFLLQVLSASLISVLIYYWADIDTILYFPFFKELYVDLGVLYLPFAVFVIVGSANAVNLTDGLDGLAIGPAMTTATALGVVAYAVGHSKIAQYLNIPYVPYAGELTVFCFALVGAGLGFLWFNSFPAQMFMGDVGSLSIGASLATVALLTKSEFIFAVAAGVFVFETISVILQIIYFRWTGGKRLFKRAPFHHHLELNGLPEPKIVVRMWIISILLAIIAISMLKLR
In short: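 Purified His-MBP-tagged AaMraY was expressed in E. coli C41(DE3), extracted with DDM, purified on cobalt resin, protease-cleaved and gel-filtered in DM. The enzyme (1 μL at 0.1 mg/mL) was preincubated 30 min at room temperature with inhibitor, undecaprenyl phosphate, pH 7.5 Tris, KCl, MgCl2, 0.1% Triton X-100 and 0–5% DMSO. Dansylated Park's nucleotide was then added. Fluorescence (ex 355/em 520 nm) was followed, and the rate was taken from a linear fit over 0–2 min.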

Staphylococcus aureus [6] = assay: Antimicrobial activity against Staphylococcus aureus infected in mouse; format: functional
Escherichia coli [7] = assay: Antimicrobial activity against Escherichia coli harboring imp mutant; format: functional

Row | Compound | IC50 [1] [nM] | MIC (Staphylococcus aureus [2]) [µg/mL] | MIC (Escherichia coli [3]) [µg/mL] | MIC (Escherichia coli [4]) [µg/mL] | IC50 [5] [nM] | ED50 (Staphylococcus aureus [6]) [mg/kg] | MIC (Escherichia coli [7]) [µg/mL]
1 | CO[C@H]1[C@H](O[C@H]([C@H]2O[C@@H](n3ccc(=O)[nH]c3=O)[C@H](O)[C@@H]2O)[C@H](NCCCNC(=O)[C@@H](NC(=O)[C@@H](NC(=O)N[C@H](C(=O)O)C(C)C)[C@@H]2CCNC(=N)N2)[C@@H](OC(=O)CCCCCCCCCCCCC(C)C)C(C)C)C(=O)O)O[C@H](CN)[C@H]1O | 0.004 | 2 (≈ 1.69 µM) | 64 (≈ 54 µM) | 4 (≈ 3.38 µM) | – | – | –
2 | CO[C@H]1[C@H](O[C@H]([C@H]2O[C@@H](n3ccc(=O)[nH]c3=O)[C@H](O)[C@@H]2O)[C@H](NCCCNC(=O)[C@@H](NC(=O)[C@@H](NC(=O)N[C@H](C(=O)O)C(C)C)[C@@H]2CCNC(=N)N2)[C@@H](O)C(C)C)C(=O)O)O[C@H](CN)[C@H]1O | 0.0157 | > 32 | 8 (≈ 8.46 µM) | 1 (≈ 1.06 µM) | 0.35 | – | –
3 | CO[C@H]1[C@H](O[C@H]([C@H]2O[C@@H](n3ccc(=O)[nH]c3=O)[C@H](O)[C@@H]2O)[C@H](NCCCNC(=O)[C@@H](NC(=O)[C@@H](NC(=O)N[C@H](C(=O)O)C(C)C)[C@@H]2CCNC(=N)N2)[C@@H](OC(=O)CCCCCCCCCCC(C)C)C(C)C)C(=O)O)O[C@H](CN)[C@H]1O | 0.0221 | 6 (≈ 5.19 µM) | 32 (≈ 27.7 µM) | 2 (≈ 1.73 µM) | 0.32 | – | –
4 | CO[C@H]1[C@H](O[C@H]([C@H]2O[C@@H](n3ccc(=O)[nH]c3=O)[C@H](O)[C@@H]2O)[C@H](NCCCNC(=O)[C@@H](NC(=O)[C@@H](NC(=O)N[C@H](C(=O)O)C(C)C)[C@@H]2CCNC(=N)N2)[C@@H](O)C(C)C)C(=O)O)O[C@H](CNC(C)=O)[C@H]1O | 0.093 | > 32 | 256 (≈ 259 µM) | 16 (≈ 16.2 µM) | 1.8 | – | –
5 | CO[C@H]1[C@H](O[C@H]([C@H]2O[C@@H](n3ccc(=O)[nH]c3=O)[C@H](O)[C@@H]2O)[C@H](NCCCNC(=O)[C@@H](NC(=O)[C@@H](NC(=O)N[C@H](C(=O)O)C(C)C)[C@@H]2CCNC(=N)N2)[C@@H](OC(=O)CCCCCCCCCCCCN(O)C(=N)N)C(C)C)C(=O)O)O[C@H](CN)[C@H]1O | – | – | – | – | – | 1.1 | < 0.03
